The results in this text go back to ChEMBL document CHEMBL1155924, “Achieving multi-isoform PI3K inhibition in a series of substituted 3,4-dihydro-2H-benzo[1,4]oxazines” (Bioorg Med Chem Lett, 2008).

In data set [1] the target is Serine/threonine-protein kinase pim-1 (Homo sapiens) (UniProt P11309). In words: Inhibition of PIM1 at 10 uM.
The target in data set [2] is Mitogen-activated protein kinase 14 (Homo sapiens) (UniProt Q16539). In words: Inhibition of SAPK2a at 10 uM.
Another data set relates to Hepatocyte. Description: Clearance in rat hepatocyte assessed per mg of protein at 2 uM. The note with it: hepatocytes. The data set is classed as ADME, cell-based, Liver.
Data set [3] is described as follows: Cmax in Han-Wistar rat at 3 mg/kg, po. The data set is classed as ADME, organism-based. The settings on record: in vivo. Also on record: dose 3 mg/kg, route oral. An outline of the steps: (§1)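 Male-or-unspecified Han–Wistar rats were given a single oral dose of 3 mg/kg. Plasma Cmax is reported in ng/mL and AUC in ng h/mL.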
A short description of data set [4]: AUC in Han-Wistar rat at 3 mg/kg, po. It is filed as ADME, organism-based. Also on record: dose 3 mg/kg, route oral. The note with it: plasma. The procedure, abridged: as §1
Data set [5] in a line: Clearance in Han-Wistar rat at 1 mg/kg, iv. Also on record: dose 1 mg/kg, route intravenous. The note with it: in vivo. The data set is classed as ADME, organism-based. An outline of the steps:
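Han–Wistar rats were dosed intravenously at 1 mg/kg. Clearance is reported in mL/min/kg.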

A short description of data set [6]: Oral bioavailability in Han-Wistar rat at 3 mg/kg. It is filed as ADME, organism-based. The note with it: in vivo.
In another data set the test system is Rattus norvegicus. Description: Inhibition of anti-CD3-induced IL2 release in po dosed Lewis rat blood. It is filed as functional. The procedure, abridged: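 Acute T-cell activation was induced by anti-CD3 antibody in male Lewis rats. Compound was given orally, and IL2 released into blood was measured. Percent inhibition of IL-2 was plotted against log dose (mg/kg) to derive ED50. Values are mean ± SEM, n = 8.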

In data set [7] the target is T1, Testis-specific serine/threonine-protein kinase 1 (Homo sapiens) (UniProt Q9BXA7).
T1 sequence (whole entry): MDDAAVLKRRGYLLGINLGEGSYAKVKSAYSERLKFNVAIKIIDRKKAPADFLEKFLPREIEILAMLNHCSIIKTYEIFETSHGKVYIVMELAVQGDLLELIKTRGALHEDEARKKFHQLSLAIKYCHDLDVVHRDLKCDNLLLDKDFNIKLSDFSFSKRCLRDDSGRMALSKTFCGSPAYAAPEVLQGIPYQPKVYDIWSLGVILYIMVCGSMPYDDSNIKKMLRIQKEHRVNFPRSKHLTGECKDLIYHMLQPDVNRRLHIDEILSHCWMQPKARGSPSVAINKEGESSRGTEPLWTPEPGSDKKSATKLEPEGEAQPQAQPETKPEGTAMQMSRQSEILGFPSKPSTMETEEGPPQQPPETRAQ
Description: Inhibition of TSSK1 at 10 uM.

Data set [8] has as its target T2, Phosphatidylinositol 4,5-bisphosphate 3-kinase catalytic subunit delta isoform (Homo sapiens, UniProt O00329).
T2 sequence (O00329 whole entry): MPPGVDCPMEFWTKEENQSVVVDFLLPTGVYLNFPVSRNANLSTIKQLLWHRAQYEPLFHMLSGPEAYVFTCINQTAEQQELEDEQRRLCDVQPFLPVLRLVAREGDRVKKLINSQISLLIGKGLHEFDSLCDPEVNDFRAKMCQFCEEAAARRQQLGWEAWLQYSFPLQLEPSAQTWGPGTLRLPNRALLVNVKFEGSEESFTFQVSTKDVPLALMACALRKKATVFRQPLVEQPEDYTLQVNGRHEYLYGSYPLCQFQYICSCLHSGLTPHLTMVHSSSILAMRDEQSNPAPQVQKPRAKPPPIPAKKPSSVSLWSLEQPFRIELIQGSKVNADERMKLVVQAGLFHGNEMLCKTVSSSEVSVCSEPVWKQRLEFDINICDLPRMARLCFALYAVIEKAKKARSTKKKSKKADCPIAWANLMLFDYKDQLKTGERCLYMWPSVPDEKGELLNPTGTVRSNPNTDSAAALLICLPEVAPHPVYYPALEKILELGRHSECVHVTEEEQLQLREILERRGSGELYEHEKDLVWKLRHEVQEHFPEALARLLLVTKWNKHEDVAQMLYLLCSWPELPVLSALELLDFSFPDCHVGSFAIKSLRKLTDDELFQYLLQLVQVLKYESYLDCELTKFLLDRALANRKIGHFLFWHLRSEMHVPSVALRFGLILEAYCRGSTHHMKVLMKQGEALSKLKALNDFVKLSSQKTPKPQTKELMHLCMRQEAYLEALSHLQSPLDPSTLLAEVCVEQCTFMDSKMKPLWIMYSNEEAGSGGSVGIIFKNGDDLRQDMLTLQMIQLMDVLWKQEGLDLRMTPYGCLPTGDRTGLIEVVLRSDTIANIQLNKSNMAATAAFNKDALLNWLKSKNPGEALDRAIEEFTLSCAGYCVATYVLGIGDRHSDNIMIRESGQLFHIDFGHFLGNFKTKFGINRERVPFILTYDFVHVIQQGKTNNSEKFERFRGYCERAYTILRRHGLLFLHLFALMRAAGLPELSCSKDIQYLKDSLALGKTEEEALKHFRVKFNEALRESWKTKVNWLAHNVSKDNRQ
Description: Inhibition of PI3K delta.

The target of data set [9] is Phosphatidylinositol 4,5-bisphosphate 3-kinase catalytic subunit gamma isoform (Homo sapiens, UniProt P48736). In words: Inhibition of PI3K gamma.
Data set [10] has as its target Phosphatidylinositol 4,5-bisphosphate 3-kinase catalytic subunit alpha isoform (Homo sapiens, UniProt P42336). Description: Inhibition of PI3K alpha.
Data set [11] addresses Phosphatidylinositol 4,5-bisphosphate 3-kinase catalytic subunit beta isoform (Homo sapiens, UniProt P42338). Description: Inhibition of PI3K beta.
The nature of data set [12]: Inhibition of CaMK2 at 10 uM.
Data set [13] is described as follows: Inhibition of CK1 at 10 uM.
Data set [14] deals with T3, Serine/threonine-protein kinase mTOR (Homo sapiens, UniProt P42345). In words: Inhibition of mTOR at 10 uM.
The next data set has as its system Neutrophil. Description: Inhibition of fMLP-stimulated superoxide production in TNF alpha-primed human neutrophils by spectrophotometry. The data set is classed as functional, cell-based. The procedure, abridged:
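Human neutrophils were primed with TNFα and stimulated with fMLP, and cellular superoxide production was monitored. Inhibition values are quoted in nM.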

A short description of data set [15]: Clearance in rat microsomes assessed per mg of protein at 0.5 uM. The data set is classed as ADME, Liver, Microsome. The settings on record: liver microsomes.
Data set [16] is described as follows: Clearance in human microsomes assessed per mg of protein at 0.5 uM. It is filed as ADME, Microsome.
The target in data set [17] is T3, Serine/threonine-protein kinase mTOR. In words: Inhibition of mTOR.

Molecules are shown by their SMILES. Active and inactive are the calls of the source. No cut-off for these calls is given here.

Sequence of Serine/threonine-protein kinase pim-1 (Homo sapiens) (P11309 whole entry, looked up): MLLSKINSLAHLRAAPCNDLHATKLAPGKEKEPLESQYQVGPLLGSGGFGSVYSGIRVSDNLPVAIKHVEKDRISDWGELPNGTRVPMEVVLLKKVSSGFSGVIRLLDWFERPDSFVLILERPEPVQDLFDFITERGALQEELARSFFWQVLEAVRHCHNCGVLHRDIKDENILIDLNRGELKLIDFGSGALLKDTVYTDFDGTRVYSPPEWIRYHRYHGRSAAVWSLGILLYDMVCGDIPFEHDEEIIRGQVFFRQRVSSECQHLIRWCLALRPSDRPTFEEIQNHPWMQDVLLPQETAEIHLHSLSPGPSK
Sequence of Mitogen-activated protein kinase 14 (Homo sapiens) (Q16539 whole entry): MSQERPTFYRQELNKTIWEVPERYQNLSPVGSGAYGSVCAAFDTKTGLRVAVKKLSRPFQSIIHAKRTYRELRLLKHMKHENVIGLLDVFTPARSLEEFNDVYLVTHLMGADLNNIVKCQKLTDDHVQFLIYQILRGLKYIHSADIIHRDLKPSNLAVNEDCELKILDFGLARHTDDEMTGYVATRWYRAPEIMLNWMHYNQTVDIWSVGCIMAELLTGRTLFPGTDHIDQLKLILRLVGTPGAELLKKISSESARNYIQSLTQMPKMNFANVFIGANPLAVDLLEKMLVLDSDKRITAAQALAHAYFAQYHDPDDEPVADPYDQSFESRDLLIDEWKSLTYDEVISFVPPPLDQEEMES
Sequence of Phosphatidylinositol 4,5-bisphosphate 3-kinase catalytic subunit beta isoform (P42338 whole entry, canonical isoform): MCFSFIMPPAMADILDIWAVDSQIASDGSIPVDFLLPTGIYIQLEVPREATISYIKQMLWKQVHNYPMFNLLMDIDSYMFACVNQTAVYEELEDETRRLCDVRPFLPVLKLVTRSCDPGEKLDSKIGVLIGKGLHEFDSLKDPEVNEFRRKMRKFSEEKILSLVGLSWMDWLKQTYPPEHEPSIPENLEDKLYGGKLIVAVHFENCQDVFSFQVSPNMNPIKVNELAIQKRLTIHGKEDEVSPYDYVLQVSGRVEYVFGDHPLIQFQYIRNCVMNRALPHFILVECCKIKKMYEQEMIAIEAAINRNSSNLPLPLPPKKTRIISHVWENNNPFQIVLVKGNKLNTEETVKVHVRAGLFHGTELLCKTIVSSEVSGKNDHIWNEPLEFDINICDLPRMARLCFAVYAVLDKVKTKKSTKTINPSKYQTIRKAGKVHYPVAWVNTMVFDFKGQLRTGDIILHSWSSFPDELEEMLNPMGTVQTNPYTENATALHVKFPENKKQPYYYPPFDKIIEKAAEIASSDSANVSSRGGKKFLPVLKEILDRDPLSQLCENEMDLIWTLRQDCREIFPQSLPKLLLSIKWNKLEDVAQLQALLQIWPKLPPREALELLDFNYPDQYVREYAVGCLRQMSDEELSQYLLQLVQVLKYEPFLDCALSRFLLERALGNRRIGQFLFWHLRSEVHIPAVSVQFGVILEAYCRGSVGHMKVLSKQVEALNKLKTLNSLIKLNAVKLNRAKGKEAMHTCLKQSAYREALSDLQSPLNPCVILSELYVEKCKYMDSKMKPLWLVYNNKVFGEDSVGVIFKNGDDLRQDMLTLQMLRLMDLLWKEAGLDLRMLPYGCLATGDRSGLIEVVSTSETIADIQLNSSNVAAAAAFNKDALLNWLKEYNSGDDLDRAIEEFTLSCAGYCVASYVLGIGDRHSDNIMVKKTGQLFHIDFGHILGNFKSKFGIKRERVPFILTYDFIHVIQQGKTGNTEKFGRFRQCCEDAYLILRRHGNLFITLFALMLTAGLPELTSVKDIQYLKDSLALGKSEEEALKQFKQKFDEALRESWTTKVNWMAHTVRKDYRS
Sequence of Phosphatidylinositol 4,5-bisphosphate 3-kinase catalytic subunit alpha isoform (P42336 whole entry, canonical isoform): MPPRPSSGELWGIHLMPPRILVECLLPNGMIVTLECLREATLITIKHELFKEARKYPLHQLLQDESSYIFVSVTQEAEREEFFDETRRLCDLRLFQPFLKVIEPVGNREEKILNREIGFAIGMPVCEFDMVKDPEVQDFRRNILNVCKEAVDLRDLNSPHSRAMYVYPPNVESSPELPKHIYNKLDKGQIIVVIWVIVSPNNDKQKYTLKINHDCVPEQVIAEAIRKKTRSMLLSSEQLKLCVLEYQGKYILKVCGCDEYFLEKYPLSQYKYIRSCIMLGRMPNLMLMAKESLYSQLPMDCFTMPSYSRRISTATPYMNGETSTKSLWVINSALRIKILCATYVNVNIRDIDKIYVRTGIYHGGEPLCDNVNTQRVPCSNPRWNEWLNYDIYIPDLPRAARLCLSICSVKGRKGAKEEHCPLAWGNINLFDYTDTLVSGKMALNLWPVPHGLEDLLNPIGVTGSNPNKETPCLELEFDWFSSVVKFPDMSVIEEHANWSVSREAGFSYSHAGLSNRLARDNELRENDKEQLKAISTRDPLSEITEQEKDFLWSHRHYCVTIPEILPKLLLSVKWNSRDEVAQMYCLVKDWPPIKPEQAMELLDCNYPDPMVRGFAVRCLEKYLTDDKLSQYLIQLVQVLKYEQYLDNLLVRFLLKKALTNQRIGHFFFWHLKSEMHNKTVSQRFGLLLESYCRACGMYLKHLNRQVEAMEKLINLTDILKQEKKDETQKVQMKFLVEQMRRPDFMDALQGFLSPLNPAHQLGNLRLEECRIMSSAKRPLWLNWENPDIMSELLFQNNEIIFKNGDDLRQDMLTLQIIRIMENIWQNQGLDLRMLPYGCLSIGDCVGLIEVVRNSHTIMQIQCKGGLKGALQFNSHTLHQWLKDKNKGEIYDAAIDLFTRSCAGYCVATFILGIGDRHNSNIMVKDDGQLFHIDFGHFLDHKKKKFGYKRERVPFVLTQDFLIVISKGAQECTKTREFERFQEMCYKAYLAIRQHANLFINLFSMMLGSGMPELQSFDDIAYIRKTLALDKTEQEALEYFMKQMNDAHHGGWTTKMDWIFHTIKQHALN
Sequence of Phosphatidylinositol 4,5-bisphosphate 3-kinase catalytic subunit gamma isoform (P48736 whole entry, canonical isoform): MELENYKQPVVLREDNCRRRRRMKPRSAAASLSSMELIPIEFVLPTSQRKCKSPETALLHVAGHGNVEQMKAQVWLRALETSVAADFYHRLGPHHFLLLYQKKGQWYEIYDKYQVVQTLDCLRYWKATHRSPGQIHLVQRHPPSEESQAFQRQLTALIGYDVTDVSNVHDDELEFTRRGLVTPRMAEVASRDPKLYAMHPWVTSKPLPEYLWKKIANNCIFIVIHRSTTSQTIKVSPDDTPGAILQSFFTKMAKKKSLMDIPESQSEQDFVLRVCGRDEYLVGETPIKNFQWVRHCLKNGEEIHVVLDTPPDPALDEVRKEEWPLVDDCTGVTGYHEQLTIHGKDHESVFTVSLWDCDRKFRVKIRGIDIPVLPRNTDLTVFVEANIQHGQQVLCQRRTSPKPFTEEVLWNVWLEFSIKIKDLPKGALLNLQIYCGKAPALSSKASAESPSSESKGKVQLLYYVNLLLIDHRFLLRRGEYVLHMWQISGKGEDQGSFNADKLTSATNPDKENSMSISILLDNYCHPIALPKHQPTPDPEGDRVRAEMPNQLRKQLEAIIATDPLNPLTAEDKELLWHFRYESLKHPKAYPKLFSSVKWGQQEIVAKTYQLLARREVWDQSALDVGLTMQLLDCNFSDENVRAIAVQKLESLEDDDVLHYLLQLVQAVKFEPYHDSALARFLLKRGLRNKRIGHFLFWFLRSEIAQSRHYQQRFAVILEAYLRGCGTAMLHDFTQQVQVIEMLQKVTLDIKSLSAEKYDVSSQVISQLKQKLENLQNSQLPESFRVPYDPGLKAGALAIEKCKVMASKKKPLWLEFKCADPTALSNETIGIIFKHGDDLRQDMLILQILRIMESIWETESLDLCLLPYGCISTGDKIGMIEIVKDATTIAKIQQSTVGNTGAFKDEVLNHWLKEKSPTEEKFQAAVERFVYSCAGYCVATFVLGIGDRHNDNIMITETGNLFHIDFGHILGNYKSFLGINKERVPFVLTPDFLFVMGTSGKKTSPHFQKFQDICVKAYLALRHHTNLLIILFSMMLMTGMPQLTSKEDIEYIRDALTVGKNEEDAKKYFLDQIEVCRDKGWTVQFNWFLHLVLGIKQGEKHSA

Take `Cn1cc(-c2ccc3c(c2)N(c2nc4c(s2)C(=O)NC(C)(C)C4)CCO3)cn1`: the inhibition in data set [1] and in data set [2] was over 50% in each case. Besides, the clearance was 0 µL/min/mg with Hepatocyte and 7 mL/min/kg in data set [5]. Further, in data set [3], the concentration peaked (Cmax) at 1220 ng/mL. The AUC in data set [4] is 6160 ng·h/mL. Moreover, the bioavailability in [6] amounted to 97%. Also, in the data set on Rattus norvegicus, it took a dose of 25 mg/kg to reach the 50% effect level (ED50).

On to `Cc1ccc(-c2ccc3c(c2)N(c2nc4c(s2)C(=O)NC(C)(C)C4)CCO3)cn1`, for which the inhibition in [7], in [1], in data set [12] and in data set [13] was over 80% throughout. Also, the IC50 in data set [8] was 21 nM; in [9] it was 28 nM; in data set [10] it was 116 nM; in data set [11] it was 452 nM; with Neutrophil, 57 nM; in [17], over 15000 nM. Moreover, the outcome in data set [14] was inactive. Further, the results for the microsomal CLint at 0.5 µM in [15] and in data set [16] were 17 µL/min/mg and 25 µL/min/mg, respectively. Further, the CL in the data set on Hepatocyte stood at 7 µL/min/mg. In addition, in data set [3], the Cmax turned out to be 649 ng/mL. In [4], this compound showed an AUC of 2880 ng·h/mL. The same compound registered an ED50 with Rattus norvegicus of 15 mg/kg.
